Converted amounts (≈) assume the structure as drawn.
Tests used:
[1] = tested on: herpes simplex virus type 1 (HSV-1); assay: Plaque assay for antiviral activity, Vero cells; assay type: cell-based; conditions: for mean % of reduction, herpes simplex virus type-1: nontoxic dose, viral titers 1 × 10^5, 1 × 10^6, 1 × 10^7; for IC50: Human alphaherpesvirus 1, Vero
[2] = tested on: adenovirus type 7 (HAdV7); assay: Plaque assay for antiviral activity, Hep-2 cells; assay type: cell-based; conditions: for mean % of reduction, adenovirus type 7: nontoxic dose, viral titers 1 × 10^5, 1 × 10^6, 1 × 10^7
Method in brief: (§1)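 Nontoxic dilutions were mixed 1:1 (100 µL each) with virus (10⁵–10⁷) for 0.5 h at 37 °C. Tenfold dilutions were plated on Hep-2 (HAdV7), FRHK-4 (HAV HM175) or BGM (CBV4), adsorbed 1 h at 37 °C under 5% CO₂, and overlaid with 2× DMEM plus 1% agarose. Plaques were fixed with formalin, stained with crystal violet and counted as pfu/mL. IC50 is the half-maximal plaque reduction; SI = CC50/IC50. Triplicates.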

HCVcc genotype 4 = assay: Antiviral bioassay against ED-43/SG-Feo; assay type: cell-based, hepatitis C virus genotype 4a; conditions: for mean % of reduction, HCVcc genotype 4: nontoxic dose, viral titers 1 × 10^5, 1 × 10^6, 1 × 10^7
Vero = assay: Cytotoxicity test; assay type: cell-based; conditions: Vero cell line
Method in brief: (§2)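 Stocks of 50 mg/mL in DMSO, with antibiotic–antimycotic added, were diluted twofold in DMEM. Cells at 2 × 10⁵ cells/mL were grown 24 h at 37 °C under 5% CO₂ to confluence, then exposed 72 h. Morphology was scored daily by inverted microscopy. Viable cells were counted by 0.4% trypan blue exclusion after trypsinisation. CC50 halves OD492 of treated versus untreated uninfected cells. Triplicates.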

Hep-2 = assay: Cytotoxicity test; assay type: cell-based; conditions: Hep-2 cell line
Method in brief: as §2

BGM = assay: Cytotoxicity test; assay type: cell-based; conditions: for nontoxic dose: BGM cell line
Method in brief: as §2

FRHK-4 = assay: Cytotoxicity test; assay type: cell-based; conditions: FRHK-4 cell line
Method in brief: as §2

[3] = tested on: hepatitis A virus (HAV) HM175; assay: Plaque assay for antiviral activity, FRHK-4 cells; assay type: cell-based; conditions: for mean % of reduction, hepatitis A virus HM175: nontoxic dose, viral titers 1 × 10^5, 1 × 10^6, 1 × 10^7
Method in brief: as §1

coxsackievirus B4 (CBV4) = assay: Plaque assay for antiviral activity, BGM cells; assay type: cell-based; conditions: for mean % of reduction, coxsackievirus B4: nontoxic dose, viral titers 1 × 10^5, 1 × 10^6, 1 × 10^7; for SI: CC50/IC50 ratio
Method in brief: as §1

Huh 7.5 = assay: Cytotoxicity test; assay type: cell-based; conditions: Huh 7.5 cell line
Method in brief: as §2

USP7 enzyme = USP7 enzyme (Homo sapiens, UniProt Q93009); assay: USP7 Inhibitor Screening Assay Kit; assay type: biochemical; conditions: for inhibition at 0.1 µg/mL / inhibition at 1 µg/mL / inhibition at 10 µg/mL / inhibition at 100 µg/mL: read-out: inhibition percentage against USP7
Method in brief: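 Human recombinant USP7 from a commercial kit was stabilised with DTT and used at 0.4 ng/µL. Ub-AMC substrate was diluted 400-fold in 1× assay buffer, test compound or inhibitor buffer was added, and the enzyme started the reaction. After 30 min at room temperature with rotation, fluorescence was read at 360 nm excitation and 460 nm emission, minus blank.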

Cytotoxicity test [4] = assay type: cell-based; conditions: African green monkey, uninfected Vero cells
Method in brief: as §2

Cytotoxicity test [5] = assay type: cell-based; conditions: human, uninfected Hep-2 cells
Method in brief: as §2

Cytotoxicity test [6] = assay type: cell-based; conditions: African green monkey, uninfected BGM cells
Method in brief: as §2

Cytotoxicity test [7] = assay type: cell-based; conditions: rhesus monkey, uninfected FRHK-4 cells
Method in brief: as §2

Cytotoxicity test [8] = assay type: cell-based; conditions: human, uninfected Huh 7.5 cells
Method in brief: as §2

Chain of USP7 enzyme (Q93009 whole entry): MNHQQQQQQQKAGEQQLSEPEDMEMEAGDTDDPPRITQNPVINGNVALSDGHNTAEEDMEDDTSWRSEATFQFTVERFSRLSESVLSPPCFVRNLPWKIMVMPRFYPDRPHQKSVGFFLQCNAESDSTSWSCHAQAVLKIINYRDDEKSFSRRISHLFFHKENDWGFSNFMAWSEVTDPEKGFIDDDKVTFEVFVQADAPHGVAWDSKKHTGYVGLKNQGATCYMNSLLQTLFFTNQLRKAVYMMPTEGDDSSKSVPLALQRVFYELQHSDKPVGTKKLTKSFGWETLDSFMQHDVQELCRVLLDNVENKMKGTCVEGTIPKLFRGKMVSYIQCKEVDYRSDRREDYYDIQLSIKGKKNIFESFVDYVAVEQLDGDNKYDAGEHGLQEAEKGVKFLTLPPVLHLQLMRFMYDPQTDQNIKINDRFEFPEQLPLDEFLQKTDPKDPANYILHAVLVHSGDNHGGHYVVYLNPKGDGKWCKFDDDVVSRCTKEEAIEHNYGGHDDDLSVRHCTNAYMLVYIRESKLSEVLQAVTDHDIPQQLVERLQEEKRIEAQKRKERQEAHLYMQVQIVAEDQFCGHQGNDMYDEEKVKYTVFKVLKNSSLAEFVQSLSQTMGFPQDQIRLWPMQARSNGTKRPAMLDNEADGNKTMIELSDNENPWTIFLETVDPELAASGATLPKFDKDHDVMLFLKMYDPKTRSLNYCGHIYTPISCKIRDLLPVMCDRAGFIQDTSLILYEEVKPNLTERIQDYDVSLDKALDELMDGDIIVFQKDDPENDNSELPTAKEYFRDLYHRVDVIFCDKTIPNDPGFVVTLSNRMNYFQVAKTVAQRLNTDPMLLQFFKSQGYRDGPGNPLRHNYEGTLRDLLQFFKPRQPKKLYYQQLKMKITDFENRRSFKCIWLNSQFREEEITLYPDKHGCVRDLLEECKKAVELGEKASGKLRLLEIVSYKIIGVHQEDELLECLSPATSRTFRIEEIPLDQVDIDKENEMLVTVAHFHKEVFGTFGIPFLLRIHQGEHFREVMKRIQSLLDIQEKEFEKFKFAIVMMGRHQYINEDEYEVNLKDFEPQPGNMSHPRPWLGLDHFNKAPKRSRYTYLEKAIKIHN

| Compound | mean % of reduction, herpes simplex virus type-1 [1] | mean % of reduction, adenovirus type 7 [2] | mean % of reduction, HCVcc genotype 4 (HCVcc genotype 4) | nontoxic dose (Vero) | nontoxic dose (Hep-2) | nontoxic dose (BGM) | nontoxic dose (FRHK-4) | mean % of reduction, hepatitis A virus HM175 [3] | mean % of reduction, coxsackievirus B4 (coxsackievirus B4 (CBV4)) | nontoxic dose (Huh 7.5) | also measured |
| --- | --- | --- | --- | --- | --- | --- | --- | --- | --- | --- | --- |
| N#Cc1cc(-c2nc3ccccc3s2)c(=O)n(NS(=O)(=O)c2ccc(Cl)cc2)c1N [compound 13b, N-(6-Amino-3-(benzo[d]thiazole-2-yl)-5-cyano-2-oxopyridine-1(2H)-yl)-4-chlorobenzensulfonamide] | 26.7% | 16.7% | 26.7% | 100 µg/mL | 100 µg/mL | 100 µg/mL | 100 µg/mL | 26.7% | 30.0% | 100 µg/mL |  |
| N#Cc1cc(-c2nc3ccccc3s2)c(=O)n(NS(=O)(=O)c2ccccc2)c1N [compound 13a, N-(6-Amino-3-(benzo[d]thiazole-2-yl)-5-cyano-2-oxopyridine-1(2H)-yl)benzensulfonamide] |  | 50% | 56.7% | 110 µg/mL | 110 µg/mL | 100 µg/mL | 110 µg/mL | 60% |  | 100 µg/mL | IC50 (USP7 enzyme): 11.3 µM; inhibition at 0.1 µg/mL (USP7 enzyme): 11.8%; inhibition at 1 µg/mL (USP7 enzyme): 35.8%; inhibition at 10 µg/mL (USP7 enzyme): 54%; inhibition at 100 µg/mL (USP7 enzyme): 81.5%; SI ([1]; CC50/IC50 ratio, Herpes Simplex Virus): 3.73; IC50 [1]: 75 µg/mL (≈ 177 µM); SI ([2]; CC50/IC50 ratio, Adenovirus Type 7): 2.45; SI (HCVcc genotype 4; CC50/IC50 ratio, HCVcc Genotype 4): 3.09; CC50 (Cytotoxicity test [4]): 280 µg/mL (≈ 661 µM); CC50 (Cytotoxicity test [5]): 270 µg/mL (≈ 638 µM); CC50 (Cytotoxicity test [6]): 240 µg/mL (≈ 567 µM); CC50 (Cytotoxicity test [7]): 260 µg/mL (≈ 614 µM); SI ([3]; CC50/IC50 ratio, Hepatitis A Virus HM175): 2.89; IC50 ([3]; Hepatovirus A, FRhK-4): 90 µg/mL (≈ 213 µM); SI (coxsackievirus B4 (CBV4); Coxsackievirus B4): 2.86; CC50 (Cytotoxicity test [8]): 260 µg/mL (≈ 614 µM) |
| Cc1ccc(S(=O)(=O)Nn2c(N)c(C#N)cc(-c3nc4ccccc4s3)c2=O)cc1 [compound 13c, N-(6-Amino-3-(benzo[d]thiazole-2-yl)-5-cyano-2-oxopyridine-1(2H)-yl)-4-methylbenzensulfonamide] | 10.0% | 3.3% | 10.0% | 110 µg/mL | 110 µg/mL | 110 µg/mL | 110 µg/mL | 6.7% | 10.0% | 100 µg/mL |  |
| Nc1nc2c(ncn2COCCO)c(=O)[nH]1 [acyclovir, reference compound] |  |  |  |  |  |  |  |  |  |  | IC50 (USP7 enzyme): 11 µM; inhibition at 0.1 µg/mL (USP7 enzyme): 18.7%; inhibition at 1 µg/mL (USP7 enzyme): 35%; inhibition at 10 µg/mL (USP7 enzyme): 71.7%; inhibition at 100 µg/mL (USP7 enzyme): 84.5%; IC50 [1]: 0.7 µg/mL (≈ 3.11 µM); CC50 (Cytotoxicity test [4]): 2.8 µg/mL (≈ 12.4 µM) |
| O=c1c(-c2nc3ccccc3s2)cc2c(n1NS(=O)(=O)c1ccccc1)CCCC2 [compound 7a] | 40.0% | 10.0% | 30.0% | 110 µg/mL | 110 µg/mL | 110 µg/mL | 110 µg/mL | 30.0% |  | 100 µg/mL | CC50 (BGM; uninfected host cells, section Coxsackievirus B4): 260 µg/mL (≈ 594 µM); SI (coxsackievirus B4 (CBV4); Coxsackievirus B4): 2.95; IC50 (coxsackievirus B4 (CBV4); Coxsackievirus B4): 88 µg/mL (≈ 201 µM) |
| CCOC(=O)c1cc(-c2nc3ccccc3s2)c(=O)n(NS(=O)(=O)c2ccc(C)cc2)c1N [compound 13f, Ethyl-2-amino-5-(benzo[d]thiazole-2-yl)-1-(4-methylphenylsulfonamido)-6-Oxo-1,6-dihydropyridine-3-carboxylate] | 23.3% | 16.7% | 20.0% | 140 µg/mL | 140 µg/mL | 130 µg/mL | 140 µg/mL | 20.0% | 20.0% | 140 µg/mL |  |
| O=c1c(-c2nc3ccccc3s2)cc2c(n1NS(=O)(=O)c1ccc(Cl)cc1)CCCC2 [compound 7b] | - ^a |  |  | 130 µg/mL | 130 µg/mL | 130 µg/mL | 130 µg/mL |  |  | 130 µg/mL |  |

Reference: publication PMC7689895 (ACS Omega, 2020)
